Data taken from ChEMBL document CHEMBL3822400, “New structure-activity relationships of N-acetamide substituted pyrazolopyrimidines as pharmacological ligands of TSPO” (Bioorg Med Chem Lett, 2016).

Experiments:
[1] = Fraction unbound in human plasma after 4.5 hrs by rapid equilibrium dialysis method; type: ADME, cell-free
In short: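 Equilibrium dialysis of plasma against buffer. After dialysis, the buffer and plasma fractions were extracted and analysed by standard LC-MS to quantify the compound.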

[2] = Lipophilicity, log P of the compound at pH 7.5 by HPLC method; type: physicochemical; settings: buffer
Translocator protein = Translocator protein (Rattus norvegicus, UniProt P16257); assay: Displacement of [3H]-PK11195 from TSPO in rat C6 cell lysate after 2 hrs by liquid scintillation counting; type: cell-free
Chain of Translocator protein (P16257 whole entry, looked up): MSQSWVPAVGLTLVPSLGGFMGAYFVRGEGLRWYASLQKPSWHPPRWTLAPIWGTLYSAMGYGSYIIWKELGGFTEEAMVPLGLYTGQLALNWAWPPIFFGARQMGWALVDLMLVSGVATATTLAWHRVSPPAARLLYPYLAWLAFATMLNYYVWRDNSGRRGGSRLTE

Row | Compound | Fu [1] | logP [2] | Ki (Translocator protein)
1 | CCc1cc(CC)n2nc(-c3ccc(OC)cc3)c(CC(=O)N(CC)CC)c2n1 | 1.1% |  | 
2 | CCc1cc(CC)n2nc(-c3ccc(OC)cc3)c(CC(=O)N(C(C)CC)C(C)CC)c2n1 (stereo not drawn) |  | 3.75 | 0.0144 µM
3 | CCc1cc(CC)n2nc(-c3ccc(OC)cc3)c(CC(=O)N(C)C)c2n1 |  | 2.47 | 0.0376 µM
4 | CCc1cc(CC)n2nc(-c3ccc(OC)cc3)c(CC(=O)N(CC)C(C)(C)C)c2n1 |  | 3.32 | 0.0591 µM
5 | CCc1cc(CC)n2nc(-c3ccc(OC)cc3)c(CC(=O)N3CCCCC3)c2n1 |  | 2.96 | 0.0492 µM
6 | CCc1cc(CC)n2nc(-c3ccc(OC)cc3)c(CC(=O)N(C(C)C)C(C)C)c2n1 |  | 3.26 | 0.02 µM
7 | CCCCCCN(CCCCCC)C(=O)Cc1c(-c2ccc(OC)cc2)nn2c(CC)cc(CC)nc12 |  | 4.78 | 0.0186 µM
8 | CCc1cc(CC)n2nc(-c3ccc(OC)cc3)c(CC(=O)N3CCC3)c2n1 |  | 2.58 | 0.0878 µM
9 | CCc1cc(CC)n2nc(-c3ccc(OC)cc3)c(CC(=O)N(C)C(C)(C)C)c2n1 | 1.3% | 3.13 | 0.0948 µM
10 | CCc1cc(CC)n2nc(-c3ccc(OC)cc3)c(CC(=O)N3CCCC3)c2n1 |  | 2.72 | 0.127 µM
11 | CCc1cc(CC)n2nc(-c3ccc(OC)cc3)c(CC(=O)N(Cc3ccccc3)Cc3ccccc3)c2n1 |  | 3.73 | 0.397 µM

More lines, in order of falling Ki (Translocator protein), values ahead:

Row | Fu [1] | logP [2] | Ki (Translocator protein) | Compound
12 |  | 3.77 | 0.0132 µM | CCc1cc(CC)n2nc(-c3ccc(OC)cc3)c(CC(=O)N(CC(C)C)CC(C)C)c2n1
13 | 0.3% | 3.81 | 0.00734 µM | CCCCN(CCCC)C(=O)Cc1c(-c2ccc(OC)cc2)nn2c(CC)cc(CC)nc12
14 | 1.1% | 3.11 | 0.00644 µM | CCc1cc(CC)n2nc(-c3ccc(OC)cc3)c(CC(=O)N(C)c3ccccc3)c2n1
15 | 0.7% | 3.35 | 0.00557 µM | CCCN(CCC)C(=O)Cc1c(-c2ccc(OC)cc2)nn2c(CC)cc(CC)nc12
16 |  | 4.29 | 0.00217 µM | CCCCCN(CCCCC)C(=O)Cc1c(-c2ccc(OC)cc2)nn2c(CC)cc(CC)nc12
17 | 0.6% | 3.27 | 0.00028 µM | CCc1cc(CC)n2nc(-c3ccc(OC)cc3)c(CC(=O)N(CC)c3ccccc3)c2n1
